The list is not random: actives were taken first. Their share in the collection is about 1.5%.
UBC13 polyUb – UBC13 polyubiquitin chain formation inhibitors, primary screen, biochemical, TR-FRET, uHTS | hit rate 0.47% among 330,000 | AID 485273, 2010 | inhibition, % at 20 µM | Ubiquitin-conjugating enzyme E2 N (Homo sapiens), P61088; in the data active means inhibition above about 45%, passing the limit was not always enough
PREPL inh – PREPL enzyme inhibitors, primary screen, biochemical, fluorescence polarization; Prolyl endopeptidase-like (Homo sapiens), Q4J6C6; recombinant PREPL, fluorescence polarization activity-based probe; inhibition, % at 5.96 µM; hit rate 0.68% among 320,000; in the data active means inhibition above about 43%
UCH37 inh – inhibitors of human UCH37 deubiquitinase, primary screen, biochemical, Ub-AMC cleavage, fluorescence. AID 588478, 2011. Ubiquitin carboxyl-terminal hydrolase isozyme L5 (Homo sapiens), Q9Y5K5. inhibition, % (concentration not given with the values). purified proteasome/UCH37. hit rate 0.33% among 330,000;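 active means mean inhibition over replicate wells above about 20%, limit read from the data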
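Material: Human UCH37 enzyme supplied as purified proteasome complex | Schedule: 30 min preincubation with enzyme, 25 min cleavage at room temperature | Detection: AMC fluorescence 355/460 nm | Measure: % inhibition of Ub-AMC cleavage fluorescence | Controls: Wells without proteasome as full block, compound-free enzyme plus substrate as uninhibited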
Apaf1 inhib – inhibitors of human Apaf-1 apoptosome, primary screen, biochemical, DEVD-Rh110 fluorescence, uHTS; Apoptotic protease-activating factor 1 (Homo sapiens), O14727; reconstituted apoptosome caspase-3 activity; inhibition, % at 20 µM; hit rate 0.71% among 330,000; active means inhibition of at least 40% at 20 µM
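System – cell-free apoptosome with Apaf-1, procaspase-3 and caspase-9 · Buffer or medium – pH 7.5 Hepes buffer with CHAPS, BSA, DTT · Also added – cytochrome c with DEVD-Rh110 · Times – 30 min compound preincubation, 50 min activation, room temperature · Technique – Rh110 fluorescence intensity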
A number is an active result; - = inactive; . = no result shown; ! = repeats disagree.

SMILES	UBC13 polyUb	PREPL inh	UCH37 inh	Apaf1 inhib
N#Cc1c(N)sc(=S)c2c1CCN(Cc1ccccc1)C2	-	74	.	96
COc1ccc(/C=C/C(=O)Oc2ccc(C=NNC(=O)c3ccccc3)cc2)cc1OC	.	.	-	.
O=C(NN=Cc1ccc(O)c([N+](=O)[O-])c1)c1ccncc1	.	.	20	.
CCN1CCN(Cc2ccc(NC(=O)c3cc(NC(=O)N4CCNC4=O)cc(OC)c3)cc2C(F)(F)F)CC1	-	-	-	-
CS(=O)(=O)N(CC(=O)NN=Cc1cc([N+](=O)[O-])ccc1Cl)c1ccccc1	.	.	-	.
C(=NNc1nncn1N=Cc1ccco1)c1ccco1	.	.	-	.
Cc1nn(-c2ccccc2)c(Cl)c1C=NNC(=O)OC(C)(C)C	.	.	-	.
COc1cccc(C(=O)NN=C(C)CC(=O)Nc2ccc(N(C)C)cc2)c1	.	.	-	.
CC12OC1C1(O)CCCC1=CC2=O (stereo not drawn)	-	-	.	-
COc1ccc(CNC(=O)c2ccc(-c3ccccc3)cc2)cc1	-	-	-	-
Cc1ccc(NC(=O)c2ccc(CN3CCc4ccccc4C3)cc2)cc1	-	-	22	48
C#CCOCCOCCOCCNc1nc(N2CCN(C(=O)[C@H](CCC(=O)O)n3cc(C(N)CO)nn3)CC2)nc(N2CCN(C(=O)[C@H](Cc3cc4ccccc4[nH]3)n3cc(C(N)[C@H](C)CC)nn3)CC2)n1 (stereo partly drawn)	-	-	-	-
Cn1nc(-c2ccc(Cl)cc2)c2cc(C(=O)NCCCN3CCCC3)sc21	-	-	-	49
COc1cc2c3nnc(-c4ccc(F)cc4)c-3cn(Cc3cccc(F)c3)c2cc1OC	-	-	-	-
CC(=NNC(=O)C1CC1(C)c1ccccc1)c1ccco1 (stereo not drawn)	.	.	-	.
FC(F)(F)c1cnc(-c2cnc(-c3ccccn3)nc2)c(Cl)c1	-	-	-	-
COc1ccc(C=NNc2nc(-c3cccnc3)nc3ccccc23)cc1OC	.	.	-	.
CC1=NN(c2ccccc2)C(=O)/C1=C/c1cc2cc(C)ccc2nc1N1CCCCC1	-	-	.	94
C=CCC[C@H](Cc1ccc(F)cc1)C(=O)OC[C@H](Cc1c[nH]c2ccccc12)NC(=O)[C@@H](CC=C)CC(=O)NCCO	-	-	25	-
Cc1cccc(OCC(=O)NCC(=O)NN=Cc2cccs2)c1	.	.	-	.
CC(=O)NC(c1ccccc1)c1cc([N+](=O)[O-])c2cccnc2c1O (stereo not drawn)	-	-	-	-
CCOC(=O)c1[nH]c2ccc(OC)cc2c1NC(=O)CCN1CCC(C)CC1	-	-	-	-
CC(=O)Nc1ccc(OCC(O)CN2CCN(c3cc(Cl)ccc3C)CC2)cc1 (stereo not drawn)	-	-	-	-
O=C(COc1ccccc1)NCC(=O)NN=Cc1cc(Br)ccc1OCc1ccccc1	.	.	-	.
N=c1n(Cc2ccccc2)c2ccccc2n1CC(O)c1ccccc1 (stereo not drawn)	-	43	-	-
SMILES	UBC13 polyUb	PREPL inh	UCH37 inh	Apaf1 inhib
CC(=O)c1sc(NN=Cc2cccc(Br)c2)nc1C	.	.	-	.
CCOC(=O)N1CCN(CC(=O)Nc2ccc([N+](=O)[O-])cc2C(=O)Nc2ccccc2F)CC1	-	-	-	-
C#CNC(=O)C1(CC=C)CCNCC1	-	-	32	-
Cc1cc(/C=C\c2ccc3cc(N(C)C)ccc3[n+]2C)c(C)n1-c1ccccc1	-	-	-	43
O=C(NCCc1ccc(Cl)cc1)c1ccc(=O)[nH]c1	-	-	-	-
C/C(CCc1ccc2c(c1)OCO2)=N\NC(=O)c1ccccc1	-	-	.	-
CCS(=O)(=O)N1CCCC(C(=O)NCC2CCCO2)C1 (stereo not drawn)	-	-	31	-
C#CCOCCOCCOCCNc1nc(N2CCN(C(=O)[C@H](CCCCN)n3cc([C@@H](N)C(C)CC)nn3)CC2)nc(N2CCN(C(=O)[C@H](CCCCN)n3cc([C@@H](N)CO)nn3)CC2)n1 (stereo partly drawn)	46	-	.	-
O=C(NN=C1CC2CC=CC12)c1ccc(COc2ccccc2)cc1 (stereo not drawn)	.	.	-	.
C#CCOCCOCCOCCNc1nc(N2CCN(C(=O)[C@H](Cc3cc4ccccc4[nH]3)n3cc([C@@H](N)C(C)CC)nn3)CC2)nc(N2CCN(C(=O)[C@H](Cc3cc4ccccc4[nH]3)n3cc([C@@H](N)CC(C)C)nn3)CC2)n1 (stereo partly drawn)	61	69	.	-
CCC1CCCCN1c1ccc([N+](=O)[O-])cc1C=NNC(=O)Cn1c2ccccc2c(=O)c2ccccc21 (stereo not drawn)	.	.	-	.
O=C(NN=Cc1cc([N+](=O)[O-])c(N2CCOCC2)cc1N1CCOCC1)c1cccnc1	.	.	23	.
N#CC(=NNc1ccc([N+](=O)[O-])cc1)C(=N)N1CCCCC1	.	.	23	.
CC(=NO)c1cc(Cl)ccc1O	.	.	-	.
C/C(C=NNC(=O)Cc1cc(=O)[nH][nH]1)=C\c1ccccc1	.	.	-	.
COc1cccc(C2CC(c3ccc(C(C)C)cc3)n3nc(N)nc3N2)c1 (stereo not drawn)	-	-	-	-
Nc1ccc(Nc2nc(-c3ccncc3)cs2)cc1	-	44	-	-
COc1cc(C(=O)C(=O)c2ccc(O)c(OC)c2)ccc1O	-	-	21	-
CCCCc1ccc(NC(=S)Nc2ccc(Nc3ccc(OC)cc3)cc2)cc1	-	47	-	-
CN1CCc2c(sc(NC(=O)c3ccc(C(=O)c4ccccc4)cc3)c2C(N)=O)C1	-	-	-	43.7
Nc1nnc(CC(=O)NN=Cc2ccc(-c3cccc(C(=O)O)c3)o2)s1	.	.	-	.
CC(=O)N1CCc2c(sc(NC(=O)C3CC3)c2-c2nc3ccccc3s2)C1	-	-	-	71.5
O=C(Cc1cc(=O)[nH][nH]1)N/N=C/C=C/c1ccccc1	-	-	.	48!
CN(C)CCCNC(=O)CCc1nc2ccccc2c(=O)[nH]1	-	-	20.5	-
COc1cc(/C=C2/C(=O)NN(c3ccc(F)cc3)C2=O)cc(Cl)c1O	-	-	-	-
SMILES	UBC13 polyUb	PREPL inh	UCH37 inh	Apaf1 inhib
Cc1ccc(SCc2c(C(=O)NN=Cc3ccccc3)nnn2-c2nonc2N)cc1	.	.	-	.
CC(CCC(C)C(C)(C)C)[C@@H]1CC[C@H]2C3C[C@H](OS(O)(=S)=S)[C@H]4C[C@H](OS(O)(=S)=S)[C@@H](OS(O)(=S)=S)C[C@]4(C)[C@H]3CC[C@]12C (stereo partly drawn) (tested in a mixture with another compound)	-	46.3!	.	86.8
O=C(NCCc1ccc(O)cc1)c1ccc(Cl)cc1	-	-	31	-
S=c1[nH]nc(-c2cccnc2)n1N=C/C=C/c1ccco1	.	.	-	.
COC(=O)c1[nH]c(=O)c2ccccc2c1OCc1ccccc1	-	-	-	-
CC(C)(C)c1cc(C(=O)N/N=C/c2ccncc2)n[nH]1	-	-	.	-
Cc1ccc(CN2CCN(CC(=O)NN=Cc3ccccc3F)CC2)cc1	.	.	-	.
Nc1nc2n(n1)C(c1ccccc1)CC(c1ccc(F)cc1)N2 (stereo not drawn)	-	-	-	-
CCN(CC)CCOC(=O)c1ccc(NC(=O)CCCN2C(=O)/C(=C\c3cccs3)SC2=S)cc1	-	-	-	59.9
CN1CCN(C2=C(Cl)C(=O)C(c3cnc(N4CCCCC4)s3)=C(Cl)C2=O)CC1	-	49.7	-	84.3
O=C(CN1CCN(Cc2ccccc2)CC1)Nc1ccc([N+](=O)[O-])cc1C(=O)Nc1ccccc1F	-	43.1	-	-
Cc1cc(C)c(NC(=O)c2cc(C(=O)O)ccc2C(=O)O)c([N+](=O)[O-])c1	-	-	47	-
CC(=O)c1cccc(OCc2cc(C(=O)NCCC3=CCCCC3)no2)c1	-	-	22	-
CCC(=O)NC(c1cccs1)c1cc([N+](=O)[O-])c2cccnc2c1O (stereo not drawn)	-	-	20	-
O=S(=O)(O)c1ccc(NN=Cc2ccccc2O)cc1	.	.	23	.
O=C(Nc1ccccc1-c1ccccc1)c1ccccc1	-	-	-	-
O=C(CN1C(=O)S/C(=C\c2cccs2)C1=O)Nc1ccc(O)c(C(=O)O)c1	.	-	20.6	.
COc1ccc(/C=C2/SC(=S)N(CCC(=O)O)C2=O)cc1	-	-	-	-

Assay outcomes: PubChem, several laboratories
